Source: ChEMBL document CHEMBL1806372, “Cytotoxic ring A-modified steroid analogues derived from Grundmann's ketone” (Eur J Med Chem, 2011)
Active and inactive are the calls of the source. The rule behind the calls is not given here.

What was measured:
Format in all cases: functional
U-251 = test: Cytotoxicity against human U251 cells after 48 hrs by sulforhodamine B assay; settings: U-251, 48 h, read-out: LC50 (the source's name)
SK-MEL-28 = test: Cytotoxicity against human SK-MEL-28 cells after 48 hrs by sulforhodamine B assay; settings: SK-MEL-28, 48 h, read-out: LC50 (the source's name)
Outline: (§1)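 NCI 60 human tumour cell line panel run to the NCI protocol. GI50, TGI and LC50 come from log concentration vs % growth inhibition curves for each cell line. Lines insensitive at the top concentration are reported with ">".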

SK-MEL-5 = test: Cytotoxicity against human SK-MEL-5 cells after 48 hrs by sulforhodamine B assay; settings: SK-MEL-5, 48 h, read-out: LC50 (the source's name); outline: as §1
786-0 = test: Cytotoxicity against human 786-0 cells after 48 hrs by sulforhodamine B assay; settings: 786-0, 48 h, read-out: LC50 (the source's name); outline: as §1
A498 = test: Cytotoxicity against human A498 cells after 48 hrs by sulforhodamine B assay; settings: A498, 48 h, read-out: LC50 (the source's name); outline: as §1
ACHN = test: Cytotoxicity against human ACHN cells after 48 hrs by sulforhodamine B assay; settings: read-out: LC50 (the source's name); outline: as §1
CAKI-1 = test: Cytotoxicity against human Caki1 cells after 48 hrs by sulforhodamine B assay; settings: CAKI-1, 48 h, read-out: LC50 (the source's name); outline: as §1
RXF 393 = test: Cytotoxicity against human RXF393 cells after 48 hrs by sulforhodamine B assay; settings: RXF 393, 48 h, read-out: LC50 (the source's name); outline: as §1
UO-31 = test: Cytotoxicity against human UO31 cells after 48 hrs by sulforhodamine B assay; settings: UO-31, 48 h, read-out: LC50 (the source's name)
MCF7 [1] = test: Cytotoxicity against human MCF7 cells after 48 hrs by sulforhodamine B assay; settings: MCF7, 48 h, read-out: LC50 (the source's name); outline: as §1
MDA-MB-468 = test: Cytotoxicity against human MDA-MB-468 cells after 48 hrs by sulforhodamine B assay; settings: MDA-MB-468, 48 h, read-out: LC50 (the source's name); outline: as §1
SN12C = test: Growth inhibition of human SN12C cells after 48 hrs by sulforhodamine B assay
Outline: (§2)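 NCI 60-cell panel five-dose assay. GI50, TGI and LC50 are derived from log concentration versus % growth inhibition curves. Cell lines insensitive at the top concentration are given a ">" prefix.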

TK-10 = test: Growth inhibition of human TK10 cells after 48 hrs by sulforhodamine B assay; settings: TK-10, 48 h; outline: as §2
MCF7 [2] = test: Growth inhibition of human MCF7 cells after 48 hrs by sulforhodamine B assay; settings: MCF7, 48 h
Outline: (§3)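 GI50, TGI and LC50 were derived from log concentration versus % growth inhibition curves for each cell line. GI50 is the concentration giving a 50% decrease in net cell growth. Insensitive lines are reported as greater than the highest concentration.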

MDA-MB-231 = test: Growth inhibition of human MDA-MB-231 cells after 48 hrs by sulforhodamine B assay; settings: MDA-MB-231, 48 h; outline: as §3
HOP-92 = test: Cytotoxicity against human HOP92 cells after 48 hrs by sulforhodamine B assay; settings: HOP-92, 48 h, read-out: LC50 (the source's name); outline: as §1
NCI-H23 = test: Cytotoxicity against human NCI-H23 cells after 48 hrs by sulforhodamine B assay; settings: NCI-H23, 48 h, read-out: LC50 (the source's name); outline: as §1
NCI-H322M = test: Growth inhibition of human NCI-H322M cells after 48 hrs by sulforhodamine B assay; outline: as §3
KM12 = test: Growth inhibition of human KM12 cells after 48 hrs by sulforhodamine B assay; settings: KM12, 48 h
Outline: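 From log concentration versus % growth curves, GI50 (50% decrease in net growth), TGI (total growth inhibition) and LC50 (net 50% loss of initial cells) are derived for each line.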

SF-539 = test: Growth inhibition of human SF539 cells after 48 hrs by sulforhodamine B assay; settings: SF-539, 48 h; outline: as §3
MDA-MB-435 = test: Growth inhibition of human MDA-MB-435 cells after 48 hrs by sulforhodamine B assay; settings: MDA-MB-435, 48 h; outline: as §3
Burkholderia gladioli = test: Antibacterial activity against Pseudomonas antimicrobica assessed as zone of inhibition at 5 uL and 32 degC after 36 hrs by disk diffusion method
Outline: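 Disc diffusion on AC agar, each strain spread evenly over the medium; test compounds given as 1% (w/v) DMSO solutions. Plates covered and incubated 36 h at 32 °C, then the diameter of the zone of inhibited growth measured in mm. Tetracycline served as antibacterial reference.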

Structure (SMILES) | CC50 (SK-MEL-28) | CC50 (UO-31) | GI50 (SN12C) | TGI (SN12C) | GI50 (TK-10) | TGI (TK-10) | GI50 (MCF7 [2]) | TGI (MCF7 [2]) | GI50 (MDA-MB-231) | TGI (MDA-MB-231) | CC50 (NCI-H23) | GI50 (NCI-H322M) | TGI (NCI-H322M) | GI50 (KM12) | TGI (KM12) | GI50 (SF-539) | GI50 (MDA-MB-435) | TGI (MDA-MB-435) | also measured
CC(C)CCC[C@@H](C)[C@H]1CC[C@H]2C3=CCn4c(=O)ccc(=O)n4[C@@H]3CC[C@]12C | 4.14 µM | 4.19 µM | 0.388 µM | 1.69 µM | 0.356 µM | 1.26 µM | 0.285 µM | 1.24 µM | 1.04 µM | 2.54 µM | 9 µM | 1.45 µM | 2.91 µM | 0.443 µM | 1.51 µM | 1.47 µM | 0.354 µM | 1.78 µM | CC50 (U-251): 4.18 µM; CC50 (SK-MEL-5): 4.52 µM; CC50 (786-0): 4.43 µM; CC50 (A498): 4.87 µM; CC50 (ACHN): 5.19 µM; CC50 (CAKI-1): 3.47 µM; CC50 (RXF 393): 5.43 µM; CC50 (MCF7 [1]): 4.26 µM; CC50 (MDA-MB-468): 9.42 µM; CC50 (HOP-92): 3.76 µM; TGI (SF-539): 2.89 µM
CC(C)CCC[C@@H](C)[C@H]1CC[C@H]2C3=CC[C@@H]4C(=O)C=CC(=O)[C@@H]4[C@@H]3CC[C@]12C | > 100 µM | > 1.75 µM | 0.269 µM | > 100 µM | 2.65 µM | > 100 µM | 0.112 µM | 0.757 µM | 0.343 µM | 1.76 µM | > 100 µM | 0.305 µM | 0.849 µM | 0.338 µM | > 100 µM | 0.478 µM | 0.229 µM | 0.997 µM | diameter of the inhibition zone (DIZ) (Burkholderia gladioli): inactive
